Screening results as filed in PubChem.
Hck Nef HTS – inhibitors of human Hck kinase activated by Nef | Recombinant Hck-YEEI plus Nef, Z-Lyte FRET kinase assay | inhibition, % at 20 µM | 220,000 tested, 0.68% active | AID 463187;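 active = Hck-Nef kinase inhibition above about 50%, limit read from the data; inactive = inhibition below that limit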;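 note: 0% = DMSO with Hck plus Nef and 100% = Hck alone without Nef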
Biofilm kill mix – mixture kills Candida albicans biofilm cells | C. albicans biofilm persisters + clotrimazole, fluorescence viability; primary screen in compound mixtures of four per well | inhibition, % at 7.6 µM | 120,000 tested, 0.02% active;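 active = inhibition above 30.3% in the primary screen of four-compound pools, then above 30% when the compound was retested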;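 note: compounds exposed to preformed 24 h biofilms for 48 h; 0% = untreated biofilm control and 100% = clotrimazole plus chlorhexidine kill blank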
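System: C. albicans CAF4-2 wild-type biofilms; Medium: RPMI/MOPS medium, pH 7.0; Reagent: Clotrimazole, 50 µg/mL; Times: biofilm formation 24 h, compound exposure 48 h, 37 °C; Detection: 2-h Alamar Blue fluorescence, 535/590 nm excitation/emission; Evaluation: percent inhibition of biofilm viability.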
p47phox inh – p47phox (human) inhibition. 220,000 tested, 0.53% active. p47phox/p22phox peptide binding, fluorescence polarization, 2 h. inhibition, % at 24.7 µM. P14598. AID 1274;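 active = inhibition above about 30%, limit read from the data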;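 note: 0% = p47phox with labelled peptide and 100% = labelled peptide alone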
Target sequence (P14598 whole entry, looked up): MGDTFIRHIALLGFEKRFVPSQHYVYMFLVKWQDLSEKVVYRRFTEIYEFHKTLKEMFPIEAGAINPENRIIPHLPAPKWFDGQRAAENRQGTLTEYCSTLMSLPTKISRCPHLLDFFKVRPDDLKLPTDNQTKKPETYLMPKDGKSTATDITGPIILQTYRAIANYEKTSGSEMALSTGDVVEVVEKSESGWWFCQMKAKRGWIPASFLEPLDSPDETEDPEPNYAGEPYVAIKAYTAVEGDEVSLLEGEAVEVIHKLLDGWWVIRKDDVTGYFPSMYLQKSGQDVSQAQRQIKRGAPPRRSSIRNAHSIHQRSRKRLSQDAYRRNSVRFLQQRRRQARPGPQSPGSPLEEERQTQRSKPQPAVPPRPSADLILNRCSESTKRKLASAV
WT yeast gro inh – growth inhibition of WT yeast, mitochondrial fusion screen; mitochondrial fusion phenotypic screen, WT strain; inhibition, % at 10 µM; 190,000 tested, 2.1% active; AID 1362; in the data active = inhibition above about 58%; tested in S. cerevisiae
RAM network inh – blocks the yeast RAM network | S. cerevisiae dse1pr::URA3 reporter, 5-FOA growth OD615, 2 d; analog-sensitive cbk1-as2 kinase mutant strain | inhibition, % at 50 µM | 190,000 tested, 1.8% active;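 active = inhibition above a set limit, 3 SD over mean compound inhibition, cut at about 8.4% in these data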;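 note: 0% = DMSO-only wells with no growth and 100% = 10 µM 1-NA-PP1 full growth; inhibition rescues growth on 5-FOA so higher OD means more RAM inhibition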
Arbovirus inh – arbovirus infection inhibition. inhibition, % at 10 µM. 200,000 tested, 0.37% active. arbovirus infection cell-based antiviral screen; in the data active = inhibition above about 30%
* hit, by the source's call. In the library only some 4.6% were active in any assay of this set; here they are far more common.

`CCc1cccc(C)c1NC(=S)NCCc1c(C)[nH]c2ccc(C)cc12` gave Hck Nef HTS -4, Biofilm kill mix 13, p47phox inh -8, WT yeast gro inh 62*, RAM network inh 7 and Arbovirus inh -35.
`CC(NC(=O)Nc1ccccc1)C(c1cccs1)N1CCN(C)CC1` (stereo not given) gave Hck Nef HTS -8, p47phox inh -1, WT yeast gro inh -5, RAM network inh 0 and Arbovirus inh 25.
Cc1ccc(NC(=S)N(CCN(C)C)C(C)c2ccco2)cc1C (stereo not given) was read as Hck Nef HTS -7, Biofilm kill mix 13, p47phox inh -8, WT yeast gro inh -4, RAM network inh -1 and Arbovirus inh 16.
`COc1cccc(C(C)NC(=S)NCc2ccc(Cl)cc2)c1` (stereo not given) gave Hck Nef HTS -1, Biofilm kill mix 14, p47phox inh -6, WT yeast gro inh 66*, RAM network inh 0 and Arbovirus inh 14.
`CCCCCNCC(=O)Nc1cccc(C(=O)Nc2cccc(C(F)(F)F)c2)c1` gave Hck Nef HTS 7, Biofilm kill mix -4, WT yeast gro inh 78*, RAM network inh -2 and Arbovirus inh -21.
`C/C=C(\C)C(=O)NCCN1C2=NC[C@@H](Cc3ccccc3)N2C[C@H]1Cc1ccc(O)cc1` gave Hck Nef HTS 2, Biofilm kill mix 19, p47phox inh -8, WT yeast gro inh -4, RAM network inh 4 and Arbovirus inh 1.
Screening COc1ccc(Br)cc1/C=C/C(=O)Nc1ccc2ccccc2c1 returned Hck Nef HTS -1, Biofilm kill mix 16, p47phox inh -11, WT yeast gro inh 37, RAM network inh 4 and Arbovirus inh 17.
For CCOC(=O)c1[nH]c2cc(OC)c(OC)cc2c1NC(=O)CN1CCN(c2ccc(OC)cc2)C(C)C1 (stereo not given) the results were Hck Nef HTS 1, p47phox inh -12, WT yeast gro inh 5, RAM network inh -1 and Arbovirus inh 0.
`O=C(CSc1nc2ccccc2c2nc3ccccc3n12)NCc1ccco1` gave Hck Nef HTS 82*, p47phox inh -3, WT yeast gro inh -14, RAM network inh 3 and Arbovirus inh -2.
S=C(NCCc1ccc(Cl)cc1)NC1CCCC1 was read as Hck Nef HTS -10, Biofilm kill mix 8, p47phox inh -3, WT yeast gro inh 65*, RAM network inh 2 and Arbovirus inh 10.
Screening Cn1c(C(=O)N2CCN(c3cccc(C(F)(F)F)c3)CC2)cc2sccc21 returned Hck Nef HTS -3, p47phox inh -12, WT yeast gro inh 72*, RAM network inh 3 and Arbovirus inh -16.
Screening O=C(CCSc1ccc(Br)cc1)Nc1cccnc1 returned Hck Nef HTS -10, Biofilm kill mix 11, p47phox inh -6, WT yeast gro inh 0, RAM network inh 0 and Arbovirus inh 7.
Screening Cc1cc(C)nc(NC(=O)CSc2nc3ccccc3o2)n1 returned Hck Nef HTS -2, p47phox inh 42*, WT yeast gro inh 2, RAM network inh 3 and Arbovirus inh 5.
For COCc1cc(CN2CCN(Cc3ccsc3)C(CCO)C2)ccc1OC (stereo not given) the results were Hck Nef HTS 17, Biofilm kill mix 8, p47phox inh -8, WT yeast gro inh 0, RAM network inh 1 and Arbovirus inh 0.
`COc1ccc(OC)c(-c2csc(NC(=O)Cc3cccs3)n2)c1` gave Hck Nef HTS 28, Biofilm kill mix 13, p47phox inh -21, WT yeast gro inh 24, RAM network inh 8.6* and Arbovirus inh 4.
Screening CCOC(=O)c1cnc(SC)nc1N returned Hck Nef HTS -15, p47phox inh 109*, WT yeast gro inh 7, RAM network inh 0 and Arbovirus inh 0.
For CCCCCCCCCC[n+]1cccc2c3ccccc3ccc21 the results were Hck Nef HTS 31, Biofilm kill mix 9, p47phox inh 50*, WT yeast gro inh 80, RAM network inh -2 and Arbovirus inh -30.
Screening CN1C(C(=O)NCc2ccc(OC(F)(F)F)cc2)CC2Cn3c(nc4cc(Cl)c(Cl)cc43)C21 (stereo not given) returned Hck Nef HTS 16, Biofilm kill mix 18 and p47phox inh -10.
